pIC50: −log10 of the molar value.

One may read the pIC50 as the IC50 on a negative log10 scale, so that one unit is a factor of ten. The low end stands for a high IC50, the high end for a low IC50. The term inhibition denotes the percentage by which the read-out fell short of the control. Low readings indicate little suppression, high ones strong suppression.

Target in one assay: not listed separately
Briefly: Displacement of 3[H]Flunitrazepam from GABA-A central benzodiazepine receptor of bovine brain membranes. In kind it is cell membranes, Bos taurus. The method in brief:
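Bovine brain membranes (0.4–0.5 mg protein) were incubated in triplicate with 0.6 nM [3H]flunitrazepam in 50 mM Tris-HCl at 0 °C for 90 min. Displacers were added in ethanol, at seven concentrations each. Nonspecific binding was defined with 10 μM diazepam. Samples were diluted with cold buffer, filtered on glass fibre and counted by scintillation. IC50 was taken from log-probit analysis; values are means ± SEM of seven determinations.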
On to `Oc1nc2ccccc2c2c1c(-c1ccccc1)nn2-c1ccccc1`, for which the pIC50 is 4.68.

For `COc1ccc(-n2nc3c4ccccc4[nH]cc-3c2=O)cc1`, the pIC50 is 10.00. This pIC50 lies 5.32 log units higher than the previous one.

`Cc1ccc(-n2nc(-c3ccccc3)c3c(O)nc4ccccc4c32)cc1` showed a pIC50 of 4.41.

Consider `Oc1nc2ccccc2c2c1c(-c1ccccc1)nn2-c1ccc(Cl)cc1`, for which the pIC50 was 4.52.

In turn, `CNC1=Nc2ccc(Cl)cc2C(c2ccccc2)=[N+]([O-])C1` [CHLORDIAZEPOXIDE] had a pIC50 of 9.10.

As for `Cc1cccc(-n2nc(-c3ccccc3)c3c(=O)n(C)c4ccccc4c32)c1`, the pIC50 is 7.05.

`Cc1ccc(-n2nc(-c3ccccc3)c3c(=O)n(C)c4ccccc4c32)cc1` gave a pIC50 of 5.96.

`Cn1c(=O)c2c(-c3ccccc3)nn(-c3cccc(Cl)c3)c2c2ccccc21` had a pIC50 of 7.15. Against the preceding compound, the pIC50 is 1.19 log units higher.

In turn, `O=C1C2C=Nc3ccccc3C2=NN1c1ccccc1` (stereo not given) [CGS-8216] had a pIC50 of 9.40.

`Oc1nc2ccccc2c2c1c(-c1ccccc1)nn2-c1cccc(Br)c1` showed a pIC50 of 5.82.

`Cc1cccc(-n2nc(-c3ccccc3)c3c(O)nc4ccccc4c32)c1` showed a pIC50 of 5.52.

`Cn1c(=O)c2c(-c3ccccc3)nn(-c3ccc(Cl)cc3)c2c2ccccc21` showed a pIC50 of 5.94.

The compound `Oc1nc2ccccc2c2c1c(-c1ccccc1)nn2-c1cccc(Cl)c1` had a pIC50 of 5.52.

For the compound `O=C1C2C=Nc3ccccc3C2=NN1c1ccc(Cl)cc1` (stereo not given) [CGS-9896], the pIC50 was 9.22.

As for `CN1C(=O)CN=C(c2ccccc2)c2cc(Cl)ccc21` [DIAZEPAM], the pIC50 is 10.60.

`Cn1c(=O)c2c(-c3ccccc3)nn(-c3ccccc3)c2c2ccccc21` gave a pIC50 of 5.51.

The compound `Cn1c(=O)c2c(-c3ccccc3)nn(-c3cccc(Br)c3)c2c2ccccc21` gave a pIC50 of 7.00.

Another assay is filed under the species Bos taurus. Briefly: Displacement of 3[H]Flunitrazepam from GABA-A central benzodiazepine receptor of bovine brain membranes at 3.4 uM. The format is cell membranes. Put shortly:
(§1)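 A single-concentration screen against specific [3H]flunitrazepam (0.6 nM) binding to bovine brain membranes (0.4–0.5 mg protein). Incubation was in 50 mM Tris-HCl at 0 °C for 90 min, with compounds added in ethanol. Diazepam at 10 μM defined nonspecific binding. Bound ligand was collected by rapid glass-fibre filtration and counted by scintillation. Percent inhibition is given as means ± SEM of five determinations.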
`Cn1c(=O)c2c(c(-c3ccccc3)nn2-c2ccccc2)c2ccccc21`: the inhibition is 21%.

The species entered for a further assay is Bos taurus. Briefly: Displacement of 3[H]Flunitrazepam from GABA-A central benzodiazepine receptor of bovine brain membranes at 34 uM. In kind it is cell membranes. Put shortly:
as §1
`Oc1nc2ccccc2c2c(-c3ccccc3)nn(-c3ccccc3)c12` came in with an inhibition of 10%.

In the case of `Oc1nc2ccccc2c2c(-c3ccccc3)nn(-c3cccc(Cl)c3)c12`, the inhibition turned out to be 8%.
